Results: ChEMBL document CHEMBL4825680, “Structure-based discovery of potent and selective small-molecule inhibitors targeting signal transducer and activator of transcription 3 (STAT3)” (Eur J Med Chem, 2021)
The source made the active and inactive calls. No cut-off for these calls is given here.

Tests used:
MDA231-LM2-4175 = test: Effect on total STAT3 level in human MDA231-LM2-4175 cells at 0.3 to 3 uM measured after 3 hrs by Western blot analysis; format: functional, cell-based; details: dose 0.3-3 µM
Method in brief: (§1)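 Breast cancer cells were treated with vehicle (0.1% DMSO) or compound, then lysed in RIPA with PMSF and phosphatase inhibitors. 20–50 μg protein was run on 8 or 12% SDS-PAGE, blotted to PVDF, blocked in 5% BSA, probed with primary antibodies overnight at 4 °C, then HRP secondaries, with ECL detection.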

[1] = target: T1, Signal transducer and activator of transcription 5A (Homo sapiens) (UniProt P42229); test: Inhibition of STAT5 phosphorylation at Y694 residue in human HCC70 cells at 0.3 to 3 uM after 3 hrs by Western blotting analysis; format: cell-based; details: dose 0.3-3 µM
T1 sequence (whole entry): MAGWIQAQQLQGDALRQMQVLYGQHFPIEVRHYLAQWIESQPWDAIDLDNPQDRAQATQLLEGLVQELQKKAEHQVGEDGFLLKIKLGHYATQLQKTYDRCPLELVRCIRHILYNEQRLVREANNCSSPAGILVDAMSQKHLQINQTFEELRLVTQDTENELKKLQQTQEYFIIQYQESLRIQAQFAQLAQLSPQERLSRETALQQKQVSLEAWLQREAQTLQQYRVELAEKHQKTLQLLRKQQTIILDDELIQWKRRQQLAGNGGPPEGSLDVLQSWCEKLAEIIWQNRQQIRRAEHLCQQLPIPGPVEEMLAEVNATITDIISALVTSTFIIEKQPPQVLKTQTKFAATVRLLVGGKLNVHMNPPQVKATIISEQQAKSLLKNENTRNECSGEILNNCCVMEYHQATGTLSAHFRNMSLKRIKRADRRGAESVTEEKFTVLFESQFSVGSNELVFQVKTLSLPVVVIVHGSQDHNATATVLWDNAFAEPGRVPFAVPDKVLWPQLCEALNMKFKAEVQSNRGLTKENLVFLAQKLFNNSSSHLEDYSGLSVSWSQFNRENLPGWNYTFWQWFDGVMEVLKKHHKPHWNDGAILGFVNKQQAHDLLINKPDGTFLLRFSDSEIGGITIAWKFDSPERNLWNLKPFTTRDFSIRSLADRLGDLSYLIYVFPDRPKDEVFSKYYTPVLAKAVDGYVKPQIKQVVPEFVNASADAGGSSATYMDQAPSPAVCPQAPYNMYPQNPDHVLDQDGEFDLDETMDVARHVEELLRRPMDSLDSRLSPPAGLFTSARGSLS

HCC70 = test: Effect on total STAT1 level in human HCC70 cells at 0.3 to 3 uM after 3 hrs by Western blotting analysis; format: functional, cell-based; details: dose 0.3-3 µM; method in brief: as §1
[2] = target: T2, Signal transducer and activator of transcription 3 (Homo sapiens, UniProt P40763); test: Inhibition of HA-tagged STAT3 dimerization (unknown origin) expressed in HEK293T cells after 24 hrs by confocal microscopic analysis; format: cell-based; details: dose 1-3 µM
Method in brief: (§2)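 HEK-293T cells transfected with HA-STAT3 and Flag-STAT3. After 24 h, treated with vehicle (0.1% DMSO) or compound for 24 h, with IL-6 100 ng/mL added for 30 min. Fixed in paraformaldehyde, permeabilised with Triton X-100, stained with anti-HA and anti-Flag plus Alexa 488/555 secondaries and DAPI. Confocal imaging for colocalisation.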

[3] = target: T2, Signal transducer and activator of transcription 3; test: Inhibition of Flag-tagged STAT3 dimerization (unknown origin) expressed in HEK293T cells after 24 hrs by confocal microscopic analysis; format: cell-based; details: dose 1-3 µM; method in brief: as §2
[4] = target: T2, Signal transducer and activator of transcription 3; test: Inhibition of HA-tagged STAT3 dimerization (unknown origin) expressed in HEK293T cells preincubated for 3 hrs followed by IL-3 stimulation by immunoprecipitation analysis; format: cell-based; details: dose 1-3 µM
[5] = target: T2, Signal transducer and activator of transcription 3; test: Inhibition of STAT3 DNA binding in human MDA-MB-231 cells at 0.3 to 1 uM after 3 hrs by EMSA analysis; format: cell-based; details: dose 0.3-1 µM
Method in brief: (§3)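 Cells exposed to vehicle or compound for 3 h. Nuclear extracts prepared and BCA-quantified. Nuclear protein (8–10 µg) incubated with biotinylated STAT3 or STAT5 probe, resolved on 6% native polyacrylamide gel, transferred to nylon membrane and detected with a gel-shift kit.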

[6] = target: T1, Signal transducer and activator of transcription 5A (Homo sapiens); test: Inhibition of STAT5 DNA binding in human MDA-MB-231 cells at 3 uM after 3 hrs by EMSA analysis; format: cell-based; method in brief: as §3
[7] = target: T2, Signal transducer and activator of transcription 3; test: Inhibition of STAT3 in human MDA-MB-468 cells assessed as downregulation of Mcl-1 expression at 0.3 to 3 uM after 24 hrs by western blot analysis; format: cell-based; details: dose 0.3-3 µM
Method in brief: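 TNBC cells given vehicle (0.1% DMSO) or graded compound levels for 24 h, lysed in RIPA with PMSF and phosphatase inhibitors. BCA-quantified lysate (20–50 µg) run on SDS-PAGE, transferred to PVDF, blocked in 5% BSA. Probed overnight at 4 °C for Bcl-xL, Mcl-1 and c-Myc, with β-actin. HRP secondary, ECL detection. Three independent experiments.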

[8] = Induction of apoptosis in human MDA231-LM2-4175 cells assessed as viable cells at 1 uM after 48 hrs by Annexin-V-FITC/propidium iodide staining based flow cytometric analysis (reference value: 94.4%); format: functional; details: read-out: Activity
[9] = Antitumor activity against human MDA231-LM2-4175 cells xenografted in mouse assessed as tumor growth inhibition at 15 mg/kg, iv administered once daily for 20 days; format: functional; details: MDA231-LM2-4175, iv, 480 h, time 20 day, read-out: TGI
[10] = Antitumor activity against patient-derived breast cancer cells xenografted in NOD/SCID mouse assessed as tumor growth inhibition at 5 mg/kg, iv administered once daily for 20 days; format: functional; details: Homo sapiens, Breast cancer cell line, 480 h, time 20 day, read-out: TGI
Breast cancer cell line = test: Antitumor activity against patient-derived breast cancer cells xenografted in NOD/SCID mouse assessed as reduction in Mcl-1 expression at 5 to 15 mg/kg, iv administered once daily for 20 days by Western blotting analysis; format: functional, organism-based; details: Homo sapiens, dose 5-15 mg/kg, time 20.0 day
[11] = Toxicity in NOD/SCID mouse xenografted with patient-derived breast cancer cells assessed as morphological change in heart at 5 to 15 mg/kg, […] once daily for 20 days by HE staining based assay; format: organism-based; details: in vivo, iv, dose 5-15 mg/kg, time 20 day
Method in brief: (§4)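 Female NOD-SCID mice implanted subcutaneously in the flank with about 2 mm³ TNBC PDX fragments. At about 100 mm³ tumour volume, randomised n=6/group: vehicle (PBS with 15% Cremophor EL), 5 or 15 mg/kg intraperitoneally daily. Killed at day 20; heart, liver, spleen, lung and kidney collected for morphological examination.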

[12] = Toxicity in NOD/SCID mouse xenografted with patient-derived breast cancer cells assessed as morphological change in lung at 5 to 15 mg/kg, […] once daily for 20 days by HE staining based assay; format: organism-based; details: in vivo, iv, dose 5-15 mg/kg, time 20 day; method in brief: as §4
[13] = Toxicity in NOD/SCID mouse xenografted with patient-derived breast cancer cells assessed as loss of appetite at 5 to 15 mg/kg, iv administered once daily for 20 days; format: organism-based; details: in vivo, 480 h, dose 5-15 mg/kg, time 20 day

T2 sequence (P40763 whole entry): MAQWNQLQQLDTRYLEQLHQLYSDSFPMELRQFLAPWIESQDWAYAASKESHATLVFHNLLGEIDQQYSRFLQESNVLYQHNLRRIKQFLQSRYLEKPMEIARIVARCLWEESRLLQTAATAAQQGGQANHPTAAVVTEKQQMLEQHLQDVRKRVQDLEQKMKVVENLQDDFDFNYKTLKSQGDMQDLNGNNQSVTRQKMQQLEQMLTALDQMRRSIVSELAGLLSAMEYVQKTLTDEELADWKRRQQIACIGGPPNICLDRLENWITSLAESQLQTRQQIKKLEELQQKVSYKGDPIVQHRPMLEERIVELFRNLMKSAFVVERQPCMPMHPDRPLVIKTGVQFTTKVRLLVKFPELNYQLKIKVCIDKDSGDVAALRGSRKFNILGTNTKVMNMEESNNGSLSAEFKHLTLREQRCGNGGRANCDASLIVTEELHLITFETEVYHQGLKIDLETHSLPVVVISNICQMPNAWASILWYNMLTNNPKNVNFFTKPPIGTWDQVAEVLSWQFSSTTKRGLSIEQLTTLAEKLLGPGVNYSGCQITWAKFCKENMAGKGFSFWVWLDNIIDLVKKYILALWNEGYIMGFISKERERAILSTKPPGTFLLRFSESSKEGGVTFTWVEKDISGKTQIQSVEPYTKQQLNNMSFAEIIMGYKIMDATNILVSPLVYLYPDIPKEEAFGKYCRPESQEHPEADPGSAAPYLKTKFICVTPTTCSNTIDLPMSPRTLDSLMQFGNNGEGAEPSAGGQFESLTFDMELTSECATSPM

In the case of `O=C(Cc1c(-c2ccccc2)nc2ccccn12)Nc1ccc2c(c1)S(=O)(=O)C=C2`, the Activity (MDA231-LM2-4175) is reported as “inactive”, the inhibition [1] is reported as “inactive” and the Activity (HCC70) is reported as “inactive”. The inhibition [2] was “Dose-Dependent Effect”, the inhibition [3] was “Dose-Dependent Effect” and the inhibition [4] was “Dose-Dependent Effect”. The inhibition [5] was “Active”, the inhibition [6] was “inactive” and the inhibition [7] was “Active”. It also gave a viability at 1 µM [8] of 88.7%, an inhibition in vivo at 15 mg/kg [9] of 40.2% and an inhibition in vivo at 5 mg/kg [10] of 32.7%. The Activity (Breast cancer cell line) was “Active”, the Activity [11] was “Non-Toxic” and the Activity [12] was “Non-Toxic”. For the same molecule, the Activity [13] was “Non-Toxic”.
